Active and inactive are the calls of the source. The rule behind the calls is not given here.
What was measured:
Pseudomonas aeruginosa [1] = test: Antimicrobial activity against Pseudomonas aeruginosa assessed as inhibition of microbial growth at 45 uM after 24 hrs; assay type: functional, organism-based
In short: (§1)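 Broth microdilution single-concentration read: overnight cultures diluted 1:1000, compound in DMF (≤2.0%) added, 37°C for 24 h, growth inhibition scored visually by lack of turbidity; triplicate. Gram-positives grown in TSB, Gram-negatives in LB.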

Enterococcus faecium [2] = test: Antimicrobial activity against Enterococcus faecium assessed as inhibition of microbial growth at 45 uM after 24 hrs; assay type: functional, organism-based; in short: as §1
Staphylococcus aureus [3] = test: Antimicrobial activity against Staphylococcus aureus assessed as inhibition of microbial growth at 45 uM after 24 hrs; assay type: functional, organism-based; in short: as §1
Klebsiella pneumoniae [4] = test: Antimicrobial activity against Klebsiella pneumoniae assessed as inhibition of microbial growth at 45 uM after 24 hrs; assay type: functional, organism-based; in short: as §1
Acinetobacter baumannii [5] = test: Antimicrobial activity against Acinetobacter baumannii assessed as inhibition of microbial growth at 45 uM after 24 hrs; assay type: functional, organism-based; in short: as §1
Enterobacter cloacae [6] = test: Antimicrobial activity against Enterobacter cloacae assessed as inhibition of microbial growth at 45 uM after 24 hrs; assay type: functional, organism-based; in short: as §1
Klebsiella pneumoniae [7] = test: Antimicrobial activity against Klebsiella pneumoniae assessed as inhibition of microbial growth after 24 hrs; assay type: functional
In short: (§2)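 Broth microdilution against multidrug-resistant clinical ESKAPE isolates. Overnight cultures (TSB for Gram-positives, LB for Gram-negatives) diluted 1:1000 in fresh medium, compound in DMF (≤2.0% DMF) added at decreasing concentrations, 37°C.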

Pseudomonas aeruginosa [8] = test: Antimicrobial activity against Pseudomonas aeruginosa assessed as inhibition of microbial growth after 24 hrs; assay type: functional; in short: as §2
Staphylococcus aureus [9] = test: Antimicrobial activity against Staphylococcus aureus assessed as inhibition of microbial growth after 24 hrs; assay type: functional; in short: as §2
Enterococcus faecium [10] = test: Antimicrobial activity against Enterococcus faecium assessed as inhibition of microbial growth after 24 hrs; assay type: functional; in short: as §2
Acinetobacter baumannii [11] = test: Antimicrobial activity against Acinetobacter baumannii assessed as inhibition of microbial growth after 24 hrs; assay type: functional; in short: as §2
Enterobacter cloacae [12] = test: Antimicrobial activity against Enterobacter cloacae assessed as inhibition of microbial growth after 24 hrs; assay type: functional; in short: as §2

Structure (SMILES) | growth inhibition (GI) (Pseudomonas aeruginosa [1]) | growth inhibition (GI) (Enterococcus faecium [2]) | growth inhibition (GI) (Staphylococcus aureus [3]) | growth inhibition (GI) (Klebsiella pneumoniae [4]) | growth inhibition (GI) (Acinetobacter baumannii [5]) | growth inhibition (GI) (Enterobacter cloacae [6]) | MIC (Klebsiella pneumoniae [7]) | MIC (Pseudomonas aeruginosa [8]) | MIC (Staphylococcus aureus [9]) | MIC (Enterococcus faecium [10]) | MIC (Acinetobacter baumannii [11]) | MIC (Enterobacter cloacae [12])
N=C1NC[C@H](CCCCN2C[C@H](CC3CCCCC3)N(CCc3ccc(-c4ccccc4)cc3)C2=N)N1CCCCC1CCCCC1 | Active | Active | Active | Active | Active | Active |  |  |  |  |  | 
CCCC[C@H]1CN(CCCC[C@H]2CNC(=N)N2CCC23CC4CC(CC(C4)C2)C3)C(=N)N1CCc1ccc(-c2ccccc2)cc1 | Active | Active | Active | Active | Active | Active |  |  |  |  |  | 
N=C1NC[C@H](CCCCN2C[C@@H](Cc3cccc4ccccc34)N(CCc3ccc(-c4ccccc4)cc3)C2=N)N1CCC12CC3CC(CC(C3)C1)C2 | inactive | inactive | inactive | inactive | inactive | inactive |  |  |  |  |  | 
CCCCCCCN1C(=N)N(CCCC[C@H]2CNC(=N)N2CCC23CC4CC(CC(C4)C2)C3)C[C@H]1Cc1cccc2ccccc12 | Active | Active | Active | Active | Active | Active |  |  |  |  |  | 
N=C1NC[C@H](CCCCN2C[C@@H](Cc3cccc4ccccc34)N(CCCCC3CCCCC3)C2=N)N1CCC12CC3CC(CC(C3)C1)C2 | inactive | inactive | inactive | inactive | inactive | inactive |  |  |  |  |  | 
N=C1NC[C@H](CCCCN2C[C@@H](Cc3cccc4ccccc34)N(CCc3ccc(-c4ccccc4)cc3)C2=N)N1CCc1cccc(C(F)(F)F)c1 | Active | Active | Active | Active | Active | Active |  |  |  |  |  | 
N=C1NC[C@H](CCCCN2C[C@H](CC3CCCCC3)N(CCc3ccc(-c4ccccc4)cc3)C2=N)N1CCC12CC3CC(CC(C3)C1)C2 | Active | Active | Active | Active | Active | Active |  |  |  |  |  | 
CCCCCCCN1C(=N)N(CCCC[C@H]2CNC(=N)N2CCc2cccc(C(F)(F)F)c2)C[C@H]1Cc1cccc2ccccc12 | Active | Active | Active | Active | Active | Active |  |  |  |  |  | 
CCCCCCCN1C(=N)N(CCCC[C@H]2CNC(=N)N2CCC23CC4CC(CC(C4)C2)C3)C[C@@H]1CC1CCCCC1 | Active | Active | Active | Active | Active | Active |  |  |  |  |  | 
CCCCCCCN1C(=N)N(CCCC[C@H]2CNC(=N)N2CCCCC2CCCCC2)C[C@@H]1CCCC | Active | Active | Active | Active | Active | Active |  |  |  |  |  | 
N=C1NC[C@H](CCCCN2C[C@@H](Cc3cccc4ccccc34)N(CCCCC3CCCCC3)C2=N)N1CCc1cccc(C(F)(F)F)c1 | Active | Active | Active | Active | Active | Active |  |  |  |  |  | 
N=C1NC[C@H](CCCCN2C[C@H](CC3CCCCC3)N(CCCCC3CCCCC3)C2=N)N1CCCCC1CCCCC1 | Active | Active | Active | Active | Active | Active |  |  |  |  |  | 
CCCC[C@H]1CN(CCCC[C@H]2CNC(=N)N2CCC23CC4CC(CC(C4)C2)C3)C(=N)N1CCCCC1CCCCC1 | Active | Active | Active | Active | Active | Active |  |  |  |  |  | 
CCCCCCCN1C(=N)N(CCCC[C@H]2CNC(=N)N2CCCCC2CCCCC2)C[C@H]1Cc1cccc2ccccc12 | Active | Active | Active | Active | Active | Active |  |  |  |  |  | 
N=C1NC[C@H](CCCCN2C[C@H](CC3CCCCC3)N(CCCCC3CCCCC3)C2=N)N1CCC12CC3CC(CC(C3)C1)C2 | Active | Active | Active | Active | Active | Active |  |  |  |  |  | 
CCCC[C@H]1CN(CCCC[C@H]2CNC(=N)N2CCCCC2CCCCC2)C(=N)N1CCCCC1CCCCC1 | Active | Active | Active | Active | Active | Active |  |  |  |  |  | 
CCC(C)CN1CCN(CCCC[C@H]2CNC(=N)N2CC2CCC(C)CC2)C1=N (some centres undefined) |  |  |  |  |  |  | inactive | inactive | inactive | inactive | inactive | inactive
Cc1cccc(CCN2CCN(CCCC[C@H]3CNC(=N)N3CC3CCCCC3)C2=N)c1 |  |  |  |  |  |  | inactive | inactive | inactive | inactive | inactive | inactive
CCC[C@@H]1CN(CCCC[C@H]2CNC(=N)N2CC2CCCCC2)C(=N)N1 |  |  |  |  |  |  | inactive | inactive | inactive | inactive | inactive | inactive
Cc1cccc(CCN2CCN(CCCC[C@H]3CNC(=N)N3CC3CCC(C)CC3)C2=N)c1 (some centres undefined) |  |  |  |  |  |  | inactive | inactive | inactive | inactive | inactive | inactive
CCC[C@@H]1CN(CCCC[C@H]2CNC(=N)N2CC2CCC(C)CC2)C(=N)N1 (some centres undefined) |  |  |  |  |  |  | inactive | inactive | inactive | inactive | inactive | inactive
CCCCCCCN1C(=N)NC[C@@H]1CCCCN1C[C@H]([C@@H](C)CC)NC1=N |  |  |  |  |  |  | inactive | inactive | inactive | inactive | inactive | inactive
CCCCCCCN1C(=N)NC[C@@H]1CCCCN1C[C@H]([C@@H](C)CC)N(CCc2cccc(C)c2)C1=N |  |  |  |  |  |  | inactive | inactive | inactive | inactive | inactive | inactive
CCCC[C@H]1CN(CCCC[C@H]2CNC(=N)N2CCc2cccc(C(F)(F)F)c2)C(=N)N1CCc1ccc(-c2ccccc2)cc1 | Active | Active | Active | Active | Active | Active |  |  |  |  |  | 
CCCCCCCN1C(=N)NC[C@@H]1CCCCN1CCNC1=N |  |  |  |  |  |  | inactive | inactive | inactive | inactive | inactive | inactive
CCCCCCCN1C(=N)NC[C@@H]1CCCCN1C[C@H]([C@@H](C)CC)N(CC(C)CC)C1=N (some centres undefined) |  |  |  |  |  |  | inactive | inactive | inactive | inactive | inactive | inactive
CCC(C)CN1CCN(CCCC[C@H]2CNC(=N)N2CC2CCCCC2)C1=N (some centres undefined) |  |  |  |  |  |  | inactive | inactive | inactive | inactive | inactive | inactive
CCCCCCCN1C(=N)NC[C@@H]1CCCCN1C[C@@H](CCC)N(CCc2cccc(C)c2)C1=N |  |  |  |  |  |  | inactive | inactive | inactive | inactive | inactive | inactive
CCC(C)CN1C(=N)N(CCCC[C@H]2CNC(=N)N2CC2CCC(C)CC2)C[C@@H]1[C@@H](C)CC (some centres undefined) |  |  |  |  |  |  | inactive | inactive | inactive | inactive | inactive | inactive

From ChEMBL document CHEMBL3421570, “Combinatorial Libraries As a Tool for the Discovery of Novel, Broad-Spectrum Antibacterial Agents Targeting the ESKAPE Pathogens” (J Med Chem, 2015)
